# Measured values as given in paper PMC6977399 (Clinical Pharmacology and Therapeutics, 2019).
# Columns and labels:
# Type in all cases: in vitro ADME
# CYP2C8 = target: T1, CYP2C8 (Homo sapiens, UniProt P10632); assay: CYP inhibition in human liver microsomes; settings: up to 50 μM
# T1 sequence (P10632 1-490): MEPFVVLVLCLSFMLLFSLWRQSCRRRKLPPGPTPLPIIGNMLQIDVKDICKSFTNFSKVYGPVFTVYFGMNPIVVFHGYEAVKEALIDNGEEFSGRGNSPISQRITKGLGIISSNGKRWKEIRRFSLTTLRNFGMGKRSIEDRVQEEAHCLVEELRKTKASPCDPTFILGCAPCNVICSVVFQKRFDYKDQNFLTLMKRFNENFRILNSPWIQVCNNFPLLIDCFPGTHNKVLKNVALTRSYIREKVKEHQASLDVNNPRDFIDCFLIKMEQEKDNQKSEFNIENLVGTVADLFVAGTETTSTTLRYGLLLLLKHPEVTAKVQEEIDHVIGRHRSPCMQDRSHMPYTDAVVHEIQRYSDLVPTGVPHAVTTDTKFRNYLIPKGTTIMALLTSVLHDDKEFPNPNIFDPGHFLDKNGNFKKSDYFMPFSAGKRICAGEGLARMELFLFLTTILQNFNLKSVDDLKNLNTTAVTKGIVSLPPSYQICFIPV
# Procedure, shortened: (§1)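 Reversible inhibition: test compound pre-incubated 10 min at 37°C with pooled human liver microsomes plus an isoform-selective probe substrate. Reaction started with NADPH (1.3 mM), then quenched with 3% formic acid in acetonitrile containing internal standard. CYP-specific metabolite formation measured by LC-MS/MS. Activity expressed as % control = (peak area ratio with compound / without compound) × 100.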
# CYP1A2 = target: T2, CYP1A2 (Homo sapiens, UniProt P05177); assay: CYP inhibition in human liver microsomes; settings: up to 50 μM
# T2 sequence (P05177 1-516): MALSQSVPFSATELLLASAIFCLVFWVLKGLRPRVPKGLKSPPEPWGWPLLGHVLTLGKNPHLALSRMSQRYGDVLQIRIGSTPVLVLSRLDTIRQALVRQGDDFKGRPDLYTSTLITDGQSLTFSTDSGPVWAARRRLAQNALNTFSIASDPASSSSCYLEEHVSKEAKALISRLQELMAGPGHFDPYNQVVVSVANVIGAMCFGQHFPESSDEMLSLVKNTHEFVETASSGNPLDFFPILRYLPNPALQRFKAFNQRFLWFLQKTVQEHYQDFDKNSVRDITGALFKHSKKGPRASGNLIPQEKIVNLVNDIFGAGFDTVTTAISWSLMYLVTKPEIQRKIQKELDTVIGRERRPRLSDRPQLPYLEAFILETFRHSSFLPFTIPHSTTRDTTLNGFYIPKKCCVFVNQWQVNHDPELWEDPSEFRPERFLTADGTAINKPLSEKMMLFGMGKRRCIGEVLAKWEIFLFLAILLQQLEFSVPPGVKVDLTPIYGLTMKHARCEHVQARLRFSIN
# Procedure, shortened: as §1
# CYP2B6 = target: T3, CYP2B6 (Homo sapiens, UniProt P20813); assay: CYP inhibition in human liver microsomes; settings: up to 50 μM
# T3 sequence (P20813 1-491): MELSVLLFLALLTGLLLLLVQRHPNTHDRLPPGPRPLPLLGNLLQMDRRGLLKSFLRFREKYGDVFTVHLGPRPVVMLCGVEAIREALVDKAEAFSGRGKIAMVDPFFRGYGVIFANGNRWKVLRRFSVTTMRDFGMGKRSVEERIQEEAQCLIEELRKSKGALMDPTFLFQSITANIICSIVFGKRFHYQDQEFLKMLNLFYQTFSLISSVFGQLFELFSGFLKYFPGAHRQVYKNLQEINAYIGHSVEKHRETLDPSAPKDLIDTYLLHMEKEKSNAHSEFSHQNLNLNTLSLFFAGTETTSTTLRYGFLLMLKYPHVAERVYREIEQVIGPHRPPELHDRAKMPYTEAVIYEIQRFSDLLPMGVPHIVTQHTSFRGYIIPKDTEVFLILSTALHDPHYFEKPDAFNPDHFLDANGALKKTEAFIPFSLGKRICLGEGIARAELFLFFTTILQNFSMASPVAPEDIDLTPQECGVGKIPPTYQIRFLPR
# Procedure, shortened: as §1
# CYP2C9 = CYP2C9 (Homo sapiens, UniProt P11712); assay: CYP inhibition in human liver microsomes; settings: up to 50 μM
# Chain of CYP2C9 (P11712 whole entry): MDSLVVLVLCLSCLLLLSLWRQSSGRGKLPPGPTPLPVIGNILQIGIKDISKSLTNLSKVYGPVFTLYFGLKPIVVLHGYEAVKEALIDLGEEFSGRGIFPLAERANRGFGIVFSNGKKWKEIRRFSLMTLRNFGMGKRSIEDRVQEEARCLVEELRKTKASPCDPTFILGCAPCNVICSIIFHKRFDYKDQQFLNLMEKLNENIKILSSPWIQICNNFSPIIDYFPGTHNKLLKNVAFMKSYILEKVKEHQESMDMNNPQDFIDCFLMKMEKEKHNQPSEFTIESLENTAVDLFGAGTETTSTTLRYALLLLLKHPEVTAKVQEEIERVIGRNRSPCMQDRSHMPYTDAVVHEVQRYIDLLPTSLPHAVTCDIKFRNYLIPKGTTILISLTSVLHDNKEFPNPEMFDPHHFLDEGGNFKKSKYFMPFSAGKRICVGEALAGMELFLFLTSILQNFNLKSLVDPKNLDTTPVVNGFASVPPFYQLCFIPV
# Procedure, shortened: as §1
# OATP1B1 = target: T4, OATP1B1 (Homo sapiens, UniProt Q9Y6L6); assay: Inhibition of OATP1B1-mediated E217ßG uptake in HEK293 cells
# T4 sequence (Q9Y6L6 1-691): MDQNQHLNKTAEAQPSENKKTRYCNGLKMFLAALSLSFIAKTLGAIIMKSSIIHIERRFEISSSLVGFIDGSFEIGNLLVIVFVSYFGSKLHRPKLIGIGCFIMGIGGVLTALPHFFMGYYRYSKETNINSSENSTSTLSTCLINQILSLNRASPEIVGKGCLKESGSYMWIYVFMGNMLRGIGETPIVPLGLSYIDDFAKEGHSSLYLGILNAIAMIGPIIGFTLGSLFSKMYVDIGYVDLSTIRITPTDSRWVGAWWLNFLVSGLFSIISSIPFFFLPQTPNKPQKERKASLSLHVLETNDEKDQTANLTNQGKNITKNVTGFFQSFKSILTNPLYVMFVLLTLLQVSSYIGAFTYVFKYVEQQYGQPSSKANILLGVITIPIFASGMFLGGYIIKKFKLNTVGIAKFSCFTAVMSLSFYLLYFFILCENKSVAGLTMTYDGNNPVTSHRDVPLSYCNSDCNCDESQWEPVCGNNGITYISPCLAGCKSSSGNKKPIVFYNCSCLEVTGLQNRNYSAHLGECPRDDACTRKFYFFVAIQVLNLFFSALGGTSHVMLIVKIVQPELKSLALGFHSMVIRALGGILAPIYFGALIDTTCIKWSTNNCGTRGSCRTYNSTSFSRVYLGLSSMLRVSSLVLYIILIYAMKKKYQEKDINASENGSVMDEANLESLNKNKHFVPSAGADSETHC
# CYP2D6 = CYP2D6 (Homo sapiens, UniProt P10635); assay: CYP inhibition in human liver microsomes; settings: up to 15 μM
# Chain of CYP2D6 (P10635 whole entry): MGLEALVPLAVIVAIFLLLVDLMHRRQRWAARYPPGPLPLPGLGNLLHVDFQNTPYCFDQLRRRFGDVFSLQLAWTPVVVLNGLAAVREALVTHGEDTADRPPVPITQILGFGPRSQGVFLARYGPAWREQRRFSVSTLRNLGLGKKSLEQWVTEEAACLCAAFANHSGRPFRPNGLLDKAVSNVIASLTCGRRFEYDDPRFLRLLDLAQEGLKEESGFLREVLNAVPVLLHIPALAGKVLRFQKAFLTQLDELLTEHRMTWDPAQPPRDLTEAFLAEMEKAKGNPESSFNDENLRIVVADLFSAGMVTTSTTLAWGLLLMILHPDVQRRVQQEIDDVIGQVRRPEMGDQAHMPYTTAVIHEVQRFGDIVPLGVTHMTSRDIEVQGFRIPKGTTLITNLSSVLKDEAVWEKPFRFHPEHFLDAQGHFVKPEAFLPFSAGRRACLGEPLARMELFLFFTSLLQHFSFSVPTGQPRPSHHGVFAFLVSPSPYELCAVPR
# CYP3A [1] = assay: Time-dependent inhibition of CYP3A in human liver microsomes; settings: for kinact: human
# CYP3A [2] = assay: Reversible CYP3A inhibition in human liver microsomes; settings: MDZ and testosterone as probe substrates
# Procedure, shortened: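 Test compound was pre-incubated for 10 min at 37°C with pooled human liver microsomes containing an isoform-selective substrate. Metabolite formation was expressed as % control activity, calculated as the peak area ratio with compound divided by the peak area ratio without compound, ×100.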
smiles,measurement,setting,value
C[C@H]1CN(C2COC2)CCN1c1ccc(Nc2cc(-c3ccnc(N4CCn5c(cc6c5CC(C)(C)C6)C4=O)c3CO)cn(C)c2=O)nc1 [fenebrutinib],reversible or time-dependent inhibition of CYP2C8,CYP2C8,No reversible or time‐dependent inhibition
same,reversible or time-dependent inhibition of CYP1A2,CYP1A2,No reversible or time‐dependent inhibition
same,reversible or time-dependent inhibition of CYP2B6,CYP2B6,No reversible or time‐dependent inhibition
same,reversible or time-dependent inhibition of CYP2C9,CYP2C9,No reversible or time‐dependent inhibition
same,IC50,OATP1B1,19.7 µM
same,inhibition at 30 μM,"OATP1B1; human, HEK293 cells stably expressing human OATP1B1, pH 7.4, probe E217ßG (1 μM)",62.8%
same,reversible or time-dependent inhibition of CYP2D6,CYP2D6,No reversible or time‐dependent inhibition
same,"kinact/Ki ratio, CYP3A",CYP3A [1],23.3 M⁻¹ s⁻¹
same,time-dependent inhibition (TDI) of CYP3A,CYP3A [1]; MDZ and testosterone as probe substrates,TDI was observed
same,kinact,CYP3A [1]; probe midazolam (50 µM),0.00019 s⁻¹
same,kinact,CYP3A [1]; probe testosterone (250 µM),0.00025 s⁻¹
same,reversible CYP3A inhibition,CYP3A [2],no reversible CYP3A inhibition
